Source: the EternaBench riboswitch data

Test system: MS2 coat protein
Experiment: apparent Kd, MS2 coat protein; higher = weaker binding; RNA-MaP array; FMN 200 µM where present
How it was run: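 Apparent Kd: the median of filtered binding-curve fits from single clusters. Designs were transcribed on Illumina sequencing-chip clusters by stalled E. coli RNA polymerase and titrated with SNAP-549-labelled MS2 coat protein from 0.7 or 1.5 nM, doubling to 3 µM, in 100 mM Tris-HCl pH 7.5, 80 mM KCl, 4 mM MgCl2, BSA, DTT, yeast tRNA and Tween-20. Each series ran without and then with constant ligand, and green signal was normalised to red-channel RNA signal and control-cluster median Fmax.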

[1] = designed as: OFF switch for flavin mononucleotide, no ligand
[2] = ligand present: flavin mononucleotide, designed as: OFF switch for flavin mononucleotide
[3] = designed as: ON switch for flavin mononucleotide, no ligand
[4] = ligand present: flavin mononucleotide, designed as: ON switch for flavin mononucleotide

Sequence	apparent Kd [1]	apparent Kd [2]	apparent Kd [3]	apparent Kd [4]
AAAAAGCGAGGAUAUACAUGAGGAUCACCCAUGUGAAAAAAAAAAAAAAAAAAAAAAAGUAGAAGGCGCAAAAA	85.8 nM	65.3 nM	–	–
GCCAUCGUACGAGGAUAUGGCACCGAAACGGUGCCAGAAGGCGUGUCAAUAGACAUGAGGAUCACCCAUGUAUUAUCGAUGGCA	–	–	23.2 nM	17.6 nM
UAAAGCUCCGAGAAGGUAUGCGUACAUGAGGAUCACCCAUGUCAAAGCAUAAGGAUAUCGUGUGCGUGCGUCGAAUGUAGGAAA	–	–	10.2 nM	5.55 nM
UUCGUGCAGCUUUGCUGUACGCGUACAUGAGGAUCACCCAUGUAGGAUAUGGUACGCGUUGCGUGCUAGAAGGAUAUGGAGAGG	18.4 nM	22.9 nM	–	–
AAGAUGCGGGUAGGAUAUGGAGAGAAAGAAAGACCAGAAGGACUGGUCACACAACAUGAGGAUCACCCAUGUGUGUGUUGCGAA	11.8 nM	8.91 nM	–	–
AAAUUUAACGAAGGAUAUGCUGACAUGAGGAUCACCCAUGUGUGCCUUGUGUUGCUGAAACGGGAGCAGAAGGUCGUAUACAUA	694 nM	1180 nM	–	–
AGAAAUUAGUGAGGAUAUGCAUAAUUUGUAGCUGCAGAAGGCACGGACCACAAGACAUGAGGAUCACCCAUGUGGUAUUUAGAU	26.8 nM	28 nM	–	–
GUGGUAUUCGUAGGAUAUCCGUCGCCACCGUGUGGAGAAGGACGAACAUGAGGAUCACCCAUGUAUCAUGGUGUGGACGCUGUC	92.1 nM	86.6 nM	–	–
UAAACAUGAGGAUCACCCAUGUUAUGAUCGGUUGAUGAAAGUGAGGAUAUACAAAAUUUUAUGGAGUAGAAGGCACUGGGUUCU	–	–	31.1 nM	29.9 nM
CCACGGCACUCGUUGGUACGGGCAGAGGAUAUCGACAUGAGGAUCACCCAUGUGGAUGUAUAUGUCGAGAAGGCUGAUUCGUCU	44 nM	197 nM	–	–
GAAAGGGCAGGAUAUGCAUGUUGGCAAAAUUCUCAGCAAGAACAUGAGGAUCACCCAUGUAGAAGGGCCAACGG	42.3 nM	59.9 nM	–	–
AAAAAGUGAGGAUAUCGGAAAAAAAAAAAAAAAAAAAAAAACGAGAAGGCACAUGAGGAUCACCCAUGUAAAAA	42.3 nM	33.6 nM	–	–
CGCAACUCAGAUCUUUUGAACAUGAGGAUCACCCAUGUAUUGAGAAGGAGCUGGAAGAGAGACAGCUAGGAUAUCAGAGUUGCG	5.4 nM	5.73 nM	–	–
CGAUAUGAUGCAGGAUAUCUAUCUUGAAUGAGGAGAGAAGGGCAUAGGGAGACAUAAGCCUUAUUACAUGAGGAUCACCCAUGU	12.9 nM	12 nM	–	–
CGUAACUGCAUAGGAUAUUGAUACAUGAGGAUCACCCAUGUUUUUGGGAUUAGUAAUAUAUUAAGCAAGAAGGAUGGAGUUACG	–	–	74.2 nM	39.9 nM
GUGCAUACGUGAGGAUAUGUAUUAGAUAGUGGUACAGAAGGCAUGUCAGAUGACAUGAGGAUCACCCAUGUUGGCACAAUGCGC	–	–	137 nM	30.5 nM
AUAUUUAAUAUAGGAUAUAGGAAGAAUGAUGAACUAGAAGGAUAACAUACAUGAGGAUCACCCAUGUCCCAUGUGAUCACCCAU	321 nM	338 nM	–	–
UUUGUAAUGUCAGGAUAUAUAAUAAGUCAUACAGUAGAAGGGAUAAUUAUACUCAUGUACAUGAGGAUCACCCAUGUUAAAUAU	–	–	80.1 nM	45.6 nM
CCUAUGUAAGGAUAUAGCCACAUUACGAAUAAGUAGUGUGGCUAGAAGGUACAUGAGGAUCACCCAUGUAUGGG	195 nM	40.6 nM	–	–
UUUAGUUUAGGAUAUGUAGACAUUAACAUGAGGAUCACCCAUGUAGAUCCUGAAUUGACUACAGAAGGAAGCAUUU	248 nM	446 nM	–	–
CGUGCGUAUGUGAGGAUAUGCUGGUCCUUGGAUCGGCAGAAGGCACAUGAGGAUCACCCAUGUGGUGUCGUUCU	172 nM	23.1 nM	–	–
AAGAAGUCAGGAUAUACAUGAGGAUCACCCAUGUAAAAGAAAGAAAAGGGAAAGAAAAGUAGAAGGGACAAGAA	26.7 nM	32.2 nM	–	–
UUUUUUGUUGUGAGGAUAUCGUAGUUAUUUUGUUACGAGAAGGCACAUGAGGAUCACCCAUGUUUUUUGAUGUU	23.8 nM	82.6 nM	–	–
GCAUGACAAAGUCAUGCAUUACGAACAUGAGGAUCACCCAUGUAGGAUAUGCUACUCAAAGAGUAGCAGAAGGACAUGUGUCUU	32.7 nM	158 nM	–	–
AGUUAAUAUCGAGGAUAUCCUCAGAAACAUGAGGAUCACCCAUGUAGAAUGGGAGAAGGCGAUAUUAACAGCAUGUUACAUGCA	–	–	182 nM	27.9 nM
GAAGAAAAGGCAGGAUAUCAGAAACACAUGAUAAGGAGAUGCAACAUGAGGAUCACCCAUGUAAAUGAGAAGGGCCGCCCUUCC	35.6 nM	62.1 nM	–	–
GCAUGCAUAGCGAUAUGAUCGAGAGAUCAUGUCGCUAAAUUUAGAAGGACAUGAGGAUCACCCAUGUAGGAUAUGGGAGCAUGC	–	–	11.7 nM	7.72 nM
CGCUAGUCAGGAUAUACGCACAUGUCACCAGACGUGAAGGGACAUGAGGAUCACCCAUGUAGAAGGGACUAGCC	98.5 nM	246 nM	–	–

Sequence	apparent Kd [1]	apparent Kd [2]	apparent Kd [3]	apparent Kd [4]
AAACUGUGAGGAUAUGGUGAGUAGUGCCUGAGCGCUGCUCACCAGAAGGCACAUGAGGAUCACCCAUGUAUAAC	24.8 nM	62.1 nM	–	–
UUGGACGUCGUAGGAUAUGUACGAUAUUCCUACAUGAGGAUCACCCAUGUUGACAUGGAAGAAGGACAGAAGGACGAUGUCCAU	–	–	5.5 nM	4.87 nM
AAAUUAAGAAGAGGAUAUUGACAUGAGGAUCACCCAUGUAUUUGGGAAUGUUUACUGAAUUCUUACAAGAAGGUUUACGAACUU	157 nM	99.7 nM	–	–
CGAUAGGACAGAGGAUAUACACAUGAGGAUCACCCAUGUGAUUACAACGCGAAAGCUCCAAACAUGUAGAAGGCUGUCCUAUCG	18.1 nM	21.1 nM	–	–
GACAUACAUGAGGAUCACCCAUGUUCAAACGAACAAGGAUAUGUGUGGAAACCAUACUAUACAGAAGGUGUCUGUC	–	–	81.7 nM	97.7 nM
AGAUAACAUGAGGAUCACCCAUGUGAGGAUAUUUACCCAAGAGCUUCGGCUCUCAGGUGGAGAAGGCACGUUGA	51.3 nM	76.8 nM	–	–
AUCAGCUUGUCAGGAUAUGCAUGUCAACGAAAGUUGACAAUCUUAAUAACAUGAGGAUCACCCAUGUAGAAGGGACGAGCUGAU	17.1 nM	19.3 nM	–	–
UAUAACUUACAGAAGGGUAUUGUGGUGCAUUAUUAGUAGGAAAUACUAUACAGGAUAUGUAAUACAUGAGGAUCACCCAUGUUC	–	–	22.3 nM	14.9 nM
AAAUCUCAGAUAGGAUAUAUAGGAUAACUUAAGACCUAACAUGAGGAUCACCCAUGUGAUUAUUCGUAGAAGGAUCAUUGACCC	–	–	166 nM	175 nM
GUGCCUUGGUAGAAGGCCCAAUGCAAAGCAUAGGGAGGAUAUACAUAUAAUAAAUAAACAUGAGGAUCACCCAUGUGGCACAAA	–	–	10.8 nM	10.4 nM
AAGAGUAGAGGAUAUACAUGAGGAUCACCCAUGUAAUCCAGAUAAGGAAGCAUGUCGUGUAGAAGGCUGCAUGA	15.9 nM	12.8 nM	–	–
AAAAGACAUGAGGAUCACCCAUGUUAAGACGUGGGAGGAUAUGUAUGGAAAACAUGCUGUACAGAAGGCCCGUGUC	–	–	53.8 nM	19.7 nM
UUUAUUUUUAGAGGAUAUAUUGUGUGUGAGAGAAUAGAAGGCUAAACAUACAUACAUAACAUGAGGAUCACCCAUGUCCAUGUU	–	–	69.2 nM	54.9 nM
GUGACGAUGUAAGGAUAUGCUGAGGAUAACUCAGCAGAAGGUACAUGAGGAUCACCCAUGUAACGUCACAAUAAUAAUAAUAAU	12.3 nM	22.9 nM	–	–
AAGUUAGGGAGAGGAUAUUGACAUGAGGAUCACCCAUGUAUUUGGGAGUGUUUACUGAAUUCUUACGAGAAGGCUUACGAAAUU	344 nM	259 nM	–	–
AUGACUUAUGUAGGAUAUGCAUAGAGUUGCUAUGCAGAAGGACAUGAGGAUCACCCAUGUAUGUAUACCUUACAAAACUAGCAU	9.07 nM	54 nM	–	–
UGUAUAUAGGCAGGAUAUACAUGAAUAUAUAUGAUGUAGUAUGAUGUAACAUGAGGAUCACCCAUGUAGAAGGGCCAGUAUAUA	45.3 nM	129 nM	–	–
UUUUAACAUGAGGAUCACCCAUGUGAGGAUAUCGAAAUUUAUAUUUAUAUUUAUUAAACGAGAAGGCACAUUUU	70.2 nM	100 nM	–	–
AGAUUACGAGGAUAUCGAGUUUAGUACAUGAGGAUCACCCAUGUUAUCCAGGUCUCGUUUCGAGAAGGCGUGAUUC	256 nM	92.3 nM	–	–
GUGUGAAUAGGAGGAUAUAUACAACAUGAGGAUCACCCAUGUACCCGUGUAGUAGAAGGUUUGUUUUUAUAUAAUAUUAUAUUU	–	–	26.8 nM	21.6 nM
GGAUGACAAAGUCAUCCUAUUCGAACAUGAGGAUCACCCAUGUAGGAUAUGCUUCUCAAAGAGAAGCAGAAGGACAUGUGCUUU	36.8 nM	160 nM	–	–
GCUAUCGCAUGAGGAUAUGGUCAGCUUUGCUGACCAGAAGGCAUGUCAUAAGACAUGAGGAUCACCCAUGUAGUUAAGAUAGCA	–	–	840 nM	50.5 nM
GAAUAUUCGUUGAACAUGAGGAUCACCCAUGUAACUUGACAUGAGGAUAUGGAUUCUAAUUGGAUCCAGAAGGUAUGAAUAUUC	–	–	–	91.8 nM
ACUGAAGUCACAGGAUAUCAUAUGUCGGCACAUUGAGAAGGGUGACUGGGCUACAUGAGGAUCACCCAUGUGCCGUCGUAACAA	–	–	104 nM	80.4 nM
AAGUCUGGACGAGGAUAUCAGUUGUAUCUAGCAUCAACAUGAGGAUCACCCAUGUUGCAAUAGGGUGAGAAGGCGUUUGGGCAA	–	–	150 nM	20.6 nM
UUAUUGGUAGUGAGGAUAUCGGUUUGAUAGAUAUUCGAGAAGGCACAUGAGGAUCACCCAUGUAAGAUUGGGAA	201 nM	196 nM	–	–
ACAUGAGGAUCACCCAUGUUUAUUGGGUACUAUACUAUCAGCAAGGAUAUGCAAAUUUUUUUUACGCAGAAGGUGCAGGAACCU	523 nM	334 nM	–	–
